Measurements: the RNAGym collection of RNA variant scans (doi:10.1126/science.aae0568)
Fewer inactive variants are shown than the library holds.

B1: tRNA (parent)
chain: GUUCCGUUGGCGUAAUGGUAACGCGUCUCCCUCCUAAGGAGAAGACUGCGGGUUCGAGUCCCGUACGGAACG

Variants of: B1
Assay: yeast fitness relative to wild type (ratio to wild type); higher = fitter; tRNA-Arg(CCU), competitive growth, 37 C, YPD
Summary of the method: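 Variants of the tRNA-Arg(CCU) gene were chemically synthesised with a 3% per-site mutation rate across 69 sites and placed at the native genomic locus in Saccharomyces cerevisiae. Six parallel replicates of the pooled strains were competed in YPD at 37°C for 24 hours, and gene amplicons from the start and end populations were read by 100-nucleotide paired-end sequencing. Darwinian fitness relative to wild type was derived from changes in genotype frequencies. Genotypes required ≥ 100 starting reads, and estimates < 0.5 were set to 0.5.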

Variant | yeast fitness
C30G A40C U64A | 0.565
C30U A36U A70C | ≤ 0.5
C30G C31G U64C A65C | ≤ 0.5
C30A C34G | 0.682
C30A C49A C66U | ≤ 0.5
C30A C31U C60G | 0.565
C30U A45C G58A G67U | ≤ 0.5
C30G G51C A65G | ≤ 0.5
C30G C31U | 0.678
C29U G38C U64C | ≤ 0.5
C29U G63C | 0.728
C30U C34G | 0.715
C30A C33A | 0.652
C29U U47C G67U A69U | ≤ 0.5
C30U C31U A70C | 0.784
C30G C33G C60G A70C | ≤ 0.5
C30A G63A U64C | 0.893
C30G G39C | 0.579
C30G C31G U32A C66U | 0.527
C29U G51A | 0.883
C30G C46A A70G | 0.591
C30G C61U A69U | ≤ 0.5
C30G C49A U53C G63A C66G | ≤ 0.5
C30U A57G C66U | 0.53

Variant | yeast fitness
C30U C34G G39A C49G C61U | ≤ 0.5
C30G A42U A45G C61U G67A | ≤ 0.5
C29U U32G A43U G44C U53C | ≤ 0.5
C30A A65U A69C | 0.692
C30A C61A A65C | 0.578
C30G C33G C34U A42U C55A | ≤ 0.5
C30A C55U C62G | 0.508
C30U A43U G51C | ≤ 0.5
C30A G41C | 0.796
C30G A57U C60G | ≤ 0.5
C30A U47C G58A A69U | 0.563
C30A G48A U64A C66G | 0.611
C30A G51A | 0.774
C30A G51C | 0.508
C30G C61U G68A | 0.541
C30A G63C | 0.774
C30G C31G G38C C46G | 0.768
C30U A43U U64C | 0.707
C30U C31U C49A | ≤ 0.5
C30G G39C C55A | ≤ 0.5
C30G A37C C46G | ≤ 0.5
C30G G58C | 0.637
C30U C31G C33U A37C A65C | ≤ 0.5
C30U C31G A37U G48C | ≤ 0.5

Variant | yeast fitness
C30G A45C C46U | 0.612
C30U A45G A65G | 0.538
C29U G38C G39A A65G C66A G67A | ≤ 0.5
C30G A57U C60G A65U | 0.531
C30G A37U C61U | ≤ 0.5
C30G C33G A69C | 0.544
C30U C33G | 0.691
C30U C33U | 0.669
C29U G41A A42C G50C A70G | ≤ 0.5
C30G U35C C62U | 0.551
C29U U35C G44C C49U A57U G63A | ≤ 0.5
C29U U47A A69U | 0.679
C30A U35C A37U | 0.547
C30A G48C | 0.797
C29U G44C | 0.825
C30A U53C A70C | 0.506
C30A C49A C60U | ≤ 0.5
C30U C46G G52A | 0.6
C30G C31A A36G G63C | ≤ 0.5
C30G C31G A43G G56C | ≤ 0.5
C30G C46G C60U A69G | ≤ 0.5
C30U C46A C66U | 0.83
C30G C31U C61G | 0.557
C30A C66A | 0.636

Variant | yeast fitness
C30A C62G A70U | 0.547
C30G G41C A57U | ≤ 0.5
C30U C49G C61U | 0.547
C30A G67U | 0.671
C30A G67C | 0.841
C30A A57U | 0.768
C30U C55A C62U | ≤ 0.5
C30U C61U G63A A65G | ≤ 0.5
C30G C34G G63C | ≤ 0.5
C29U G67C | 0.848
C29U G67A | 0.771
C30A C34G G50A C62U C66A | ≤ 0.5
C30G C33G G48C C60A | 0.586
C30G A40U C46U | 0.558
C30A A37U G44C U53A | ≤ 0.5
C30U A40C C49G | ≤ 0.5
C30G C33A C49A | 0.618
C30U C46U A65C | 0.658
C30A A37C G38C | ≤ 0.5
C30A C34U G63C | 0.698
C30U C34G A40C C49G G68C | ≤ 0.5
C29U G41C | 0.776
C29U G68U | 0.803
C29U G68A | 0.937

Variant | yeast fitness
C30U C31A | 0.754
C30U C31G | 0.79
C30U A37G A42G C60G | 0.516
C30G C31U G56A C62U A69G | ≤ 0.5
C30G C34U A36U A65U | 0.612
C30U C60G C61A A69G | ≤ 0.5
C30A A40U G58U | ≤ 0.5
C30G U59G C66A | ≤ 0.5
C30G G56C C62U | ≤ 0.5
C30G C34U U47A C49A | 0.691
C30A A36U C60U A69C | 0.6
C29U U35C | 0.95
C29U G58C G68A | ≤ 0.5
C29U G41A A45C G67U | ≤ 0.5
C30A A40C G56A | ≤ 0.5
C30G C33G C60G | ≤ 0.5
C30A A42G U54A A57C | ≤ 0.5
C30A G56C | 0.639
C30A G56U | 0.831
C30A G56A | 1.04
C30A A37C G41A A43U G44C | ≤ 0.5
C30U C34G U53C A69C | ≤ 0.5
C30G C33U C49U G56A | ≤ 0.5
C29U U32A A69U | 0.6

Variant | yeast fitness
C30G C31G G38C C46G C49U | 0.532
C30G U47G A65G | ≤ 0.5
C30A U53G C60G C62A A70U | 0.515
C30A G41C G51A | ≤ 0.5
C30U C34U A37U U59C A65U | ≤ 0.5
C30U C31A A40U G56A | ≤ 0.5
C30G C49A U54G | ≤ 0.5
C30G G38A | 0.572
C29U U53C C55G C62A | ≤ 0.5
C29U U54A | 0.627
C30U A45U A57C | 0.566
C30G A45G | 0.698
C30G C33A G50A G52A C60U C61G | ≤ 0.5
C30A C62G | 0.662
C30A G44C U59A | ≤ 0.5
C30A C46G | 0.991
C30G A69G | ≤ 0.5
C30G A69C | 0.687
C30G A37C C46G G56A | ≤ 0.5
C30G U32A A40G C61G | ≤ 0.5
C30G A42U A45G | ≤ 0.5
C30A U32G G67A A69C | ≤ 0.5
C30U A37U | 0.65
C30G G44A G48A G58A | ≤ 0.5

Variant | yeast fitness
C30U A45U C49G | 0.713
C30G U32G C46G C66U | ≤ 0.5
C30G U35A C61U C66G A69U | 0.633
C30G A43U G48C C55A | 0.557
C30G C33U | 0.555
C30U A37C C49U C66U | ≤ 0.5
C30U C34A A36G C60U A70U | ≤ 0.5
C30U A43C U47G U54G | 0.85
C30G C34G G39C A69C | ≤ 0.5
C30A G52A A65U | ≤ 0.5
C30U C46G C49U A69C | ≤ 0.5
C30A C62U G63A A69G | ≤ 0.5
C30G A37G A65G | ≤ 0.5
C30G A36C | 0.561
C30G A36G | 0.679
C30G A36U | 0.538
C29U G51C G67A | ≤ 0.5
C30A A37C G41A A43U G44C A70G | ≤ 0.5
C29U U47C | 0.923
C29U U47A | 0.795
C30G A37C A45G | 0.633
C30G C46A C60A | ≤ 0.5
C30G C33G C34U A42U C66U G67C | ≤ 0.5
